Bridge positions count the residues as written; N and C are the ends. Peptide text beside a SMILES is read from it.
Key:
Oxytocin receptor [1] = target: T1, Oxytocin receptor (Homo sapiens, UniProt P30559); assay: Activity at oxytocin receptor expressed in COS1 cells assessed as IP-one generation by HTRF assay; format: cell-based, COS-1
T1 sequence (P30559 whole entry): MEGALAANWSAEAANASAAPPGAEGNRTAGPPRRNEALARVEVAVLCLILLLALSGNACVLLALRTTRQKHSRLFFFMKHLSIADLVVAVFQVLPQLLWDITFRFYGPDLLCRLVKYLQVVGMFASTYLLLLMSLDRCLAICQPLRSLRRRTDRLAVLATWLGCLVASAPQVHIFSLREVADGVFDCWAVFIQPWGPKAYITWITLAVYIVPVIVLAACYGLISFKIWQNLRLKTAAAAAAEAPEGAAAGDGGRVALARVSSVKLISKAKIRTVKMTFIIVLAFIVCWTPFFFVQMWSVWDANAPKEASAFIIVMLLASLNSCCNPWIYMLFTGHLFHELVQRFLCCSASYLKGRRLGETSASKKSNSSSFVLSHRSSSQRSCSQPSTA
Method in brief: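 Human OTR transiently transfected into COS-1 cells (Lipofectamine2000, DNA ratio 2); assayed 48 h post-transfection. Cells stimulated with increasing compound concentrations in HEPES buffer containing 50 mM LiCl, pH 7.4, 1 h at 37 °C, 5% CO2. Lysed with HTRF reagents (Eu cryptate anti-IP-one antibody, d2-IP-one), 1 h room temperature. Read 665/590 nm after 340 nm excitation. EC50; triplicates, n = 3-6.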

Oxytocin receptor [2] = target: T1, Oxytocin receptor; assay: Displacement of [3H]OT from oxytocin receptor expressed in COS1 cells; format: cell-based, COS-1
Method in brief: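 Membranes from COS-1 cells transiently transfected with OTR, harvested 48 h post-transfection; 5 μg protein per well. Incubated with 2 nM [3H]OT and competitor (10 pM to 10 μM) on scintillation proximity beads in buffer with 0.1% BSA. Shaken 1 h at room temperature, then scintillation counted.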

[3] = Half life in […] by LC/MS and RP-HPLC method; format: ADME, cell-free, Serum; settings: human
Method in brief: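 Human plasma pre-warmed 30 min at 37 °C. Peptide (0.3 mM stock in 0.1 M phosphate, pH 7.2) added at 50 μL per 300 μL plasma, then incubated at 37 °C. Samples taken at 1, 2, 3, 4, 12, 24 and 48 h and quenched in ACN/NaCl/TFA extraction buffer. Analysed by RP-HPLC and LC-MS. Half-life from a one-phase decay fit, n = 3-6.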

Structure (SMILES) | EC50 (Oxytocin receptor [1]) | Ki (Oxytocin receptor [2]) | half-life [3]
CC[C@H](C)[C@@H]1NC(=O)[C@H](Cc2ccc(O)cc2)NC(=O)[C@@H]2CSSC[C@H](NC(=O)[C@H](CC(N)=O)NC(=O)[C@H](CCC(N)=O)NC1=O)C(=O)N1CCC[C@H]1C(=O)N[C@@H](CC(C)C)C(=O)NCC(=O)N2 | > 100000 nM | 1400 nM | > 48 h
NC(=O)CC[C@@H]1NC(=O)[C@H](Cc2ccccc2)NC(=O)[C@H](Cc2ccc(O)cc2)NC(=O)[C@@H](N)CSSC[C@@H](C(=O)N2CCC[C@H]2C(=O)N[C@@H](CCCN=C(N)N)C(=O)NCC(N)=O)NC(=O)[C@H](CC(N)=O)NC1=O [VASOPRESSIN] |  |  | 1.7 h
CC[C@H](C)[C@@H]1NC(=O)[C@H](Cc2ccc(O)cc2)NC(=O)[C@@H]2CSSC[C@H](NC(=O)[C@H](CC(N)=O)NC(=O)[C@H](CCC(N)=O)NC1=O)C(=O)N1CCC[C@H]1C(=O)N[C@@H](CC(C)C)C(=O)NCC(=O)N[C@@H](C)C(=O)NCC(=O)N[C@@H](C)C(=O)NCC(=O)N[C@@H](C)C(=O)NCC(=O)N2 (cyclo(AGAGAGCYIQNCPLG); disulfide 7-12) | > 100000 nM | > 100000 nM | > 48 h
CC[C@H](C)[C@@H]1NC(=O)[C@H](Cc2ccc(O)cc2)NC(=O)[C@@H](N)C[Te][Te]C[C@@H](C(=O)N2CCC[C@H]2C(=O)N[C@@H](CC(C)C)NCC(N)=O)NC(=O)[C@H](CC(N)=O)NC(=O)[C@H](CCC(N)=O)NC1=O | 27.3 nM | 7.6 nM | 24.2 h
CC[C@H](C)[C@@H]1NC(=O)[C@H](Cc2ccc(O)cc2)NC(=O)[C@@H](N)CSSC[C@@H](C(=O)N2CCC[C@H]2C(=O)N[C@@H](CC(C)C)C(=O)NCC(N)=O)NC(=O)[C@H](CC(N)=O)NC(=O)[C@H](CCC(N)=O)NC1=O [OXYTOCIN] |  |  | 11.6 h
CC[C@@H](C)[C@H]1NC(=O)[C@@H](CCC(N)=O)NC(=O)[C@@H](CC(N)=O)NC(=O)[C@H](NC(=O)[C@H]2CCCN2C(=O)[C@@H](CC(C)C)NC(=O)CN)CSSC[C@H](C(=O)O)NC(=O)[C@@H](Cc2ccc(O)cc2)NC1=O | > 100000 nM | > 100000 nM | 5.5 h
CC[C@H](C)[C@@H]1NC(=O)[C@H](Cc2ccc(O)cc2)NC(=O)[C@@H](N)CS[Se]C[C@@H](C(=O)N2CCC[C@H]2C(=O)N[C@@H](CC(C)C)NCC(N)=O)NC(=O)[C@H](CC(N)=O)NC(=O)[C@H](CCC(N)=O)NC1=O | 154 nM | 0.72 nM | 

From ChEMBL document CHEMBL1629457 (J Med Chem, 2010)
